Results reported in ChEMBL document CHEMBL2062525, “Substituted 3-(5-imidazo[2,1-b]thiazolylmethylene)-2-indolinones and analogues: synthesis, cytotoxic activity, and study of the mechanism of action” (J Med Chem, 2012).
pIC50: −log10 of the molar value. The source made the active and inactive calls.

How the values were obtained:
HT-29 [1] = experiment: Cell cycle arrest in human HT-29 cells assessed as increase of cell population at G2/M phase at 500 nM after 24 hrs by flow cytometry; assay type: functional, cell-based
Summary of the method: (§1)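 HT-29 cells in RPMI 1640 with 10% FBS, 2 mM L-glutamine, 37 °C, 5% CO2; treated 24 h, DMSO 0.01% in medium. Fixed in 70% ethanol at −20 °C ≥12 h, RNase A (10 μg/mL) 30 min at 37 °C, DNA stained with PI (50 μg/mL), flow cytometry; one experiment representative of three.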

[2] = Cytotoxicity against human renal cancer cells after 48 hrs; assay type: functional; conditions: Cancer cell lines; for CC50: read-out: LC50 (the source's name)
Summary of the method: (§2)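 NCI 60-cell panel subpanel lines; compounds first screened at a single 10−5 M, then those passing threshold tested in five-concentration assay over 10−9 to 10−4 M (some to 10−3 M), 48 h exposure. Growth relative to untreated control measured as cell protein; GI50, TGI and LC50 derived; some values are means of two experiments.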

HT-29 [3] = experiment: Induction of apoptosis in human HT-29 cells assessed as nuclear fragmentation by propidium iodide staining method; assay type: functional, cell-based
Summary of the method: (§3)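 HT-29 cells on glass coverslips (1×10^4 cells/cm2), treated 24 h; fixed in 3% paraformaldehyde, ethanol-permeabilized; nuclei stained with PI and viewed by laser scanning confocal microscopy for chromatin condensation and nuclear fragmentation; representative of three experiments.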

[4] = Cytotoxicity against human prostate cancer cells after 48 hrs; assay type: functional; conditions: Cancer cell lines
Summary of the method: (§4)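 NCI 60-cell panel (subpanels include leukemia and prostate). […] Percent growth relative to untreated control; some repeats averaged over two experiments.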

[5] = Cytotoxicity against human ovarian cancer cells after 48 hrs; assay type: functional; conditions: Cancer cell lines; summary of the method: as §2
HT-29 [6] = experiment: Induction of apoptosis in human HT-29 cells at 500 nM after 24 hrs by trypan blue exclusion assay; assay type: functional, cell-based
Summary of the method: (§5)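 HT-29 cells plated at 2×10^4 cells/cm2, treated 24 h in triplicate (DMSO 0.01%; DMSO-only controls); viable cells counted by trypan blue exclusion; mean ± s.e.m. of three determinations.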

HT-29 [7] = experiment: Induction of cell cycle arrest in human HT-29 cells assessed as increase in p21 expression after 24 hrs by immunofluorescence confocal microscopy; assay type: functional, cell-based
Summary of the method: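 On coverslips, HT-29 cells were treated 24 h, fixed with 3% paraformaldehyde, permeabilized with 70% ice-cold ethanol, stained with anti-p21 then FITC secondary (1 h, room temperature each), nuclei counterstained with PI; confocal microscopy; representative of three experiments.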

[8] = Cytotoxicity against human breast cancer cells after 48 hrs; assay type: functional; conditions: Cancer cell lines; summary of the method: as §2
[9] = target: MAP kinase p38 (Homo sapiens) (UniProt O15264+Q15759+Q16539+P53778); experiment: Inhibition of p38 phosphorylation at Thr180/Tyr182 in human HeLa cells at 1 uM after 3 hrs by Western blotting analysis; assay type: cell-based
Summary of the method: (§6)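 HeLa cells in RPMI 1640 with 10% FBS, treated 3 h at 1 μM. Lysates centrifuged 15,000 × g 15 min; 80 μg protein per lane by SDS-PAGE, nitrocellulose transfer, phospho-specific and total primary antibodies, peroxidase anti-rabbit secondary, ECL chemiluminescence.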

HT-29 [10] = experiment: Induction of apoptosis in human HT-29 cells at 100 nM after 24 hrs by trypan blue exclusion assay; assay type: functional, cell-based; summary of the method: as §5
[11] = Cytotoxicity against human COLON cells after 48 hrs; assay type: functional; summary of the method: as §2
HT-29 [12] = experiment: Induction of apoptosis in human HT-29 cells assessed as increase in BAX level in mitochondria after 24 hrs by confocal laser microscopic analysis; assay type: functional, cell-based
Summary of the method: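 HT-29 cells treated 24 h with 500 nM; loaded with 150 nM MitoTracker Red CM-H2XRos for 10 min at 37 °C, then fixed, permeabilized, probed with anti-Bax plus FITC secondary (1 h each, room temperature). Confocal microscopy; colocalization with mitochondria seen as orange pixels.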

[13] = target: Serine/threonine-protein kinase mTOR (Homo sapiens) (UniProt P42345); experiment: Inhibition of mTOR phosphorylation at ser2448 in human HeLa cells at 1 uM after 3 hrs by Western blotting analysis; assay type: cell-based; summary of the method: as §6
HT-29 [14] = experiment: Induction of apoptosis in human HT-29 cells assessed as loss of mitochondrial membrane potential after 24 hrs by DiOC6 staining based fluorescence assay; assay type: functional, cell-based
Summary of the method: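 Following 24 h treatment at 500 nM, HT-29 cells (1×10^6/mL) were stained with 4 nM DiOC6 for 40 min at 37 °C in the dark, counterstained with PI 5 μg/mL to exclude dead cells; fluorescence by flow cytometry; representative of three to five experiments.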

[15] = target: Mitogen-activated protein kinase; ERK1/ERK2 (Homo sapiens) (UniProt P27361+P28482); experiment: Inhibition of ERK1/2 phosphorylation at Thr202/Tyr204 in human HeLa cells at 1 uM after 3 hrs by Western blotting analysis; assay type: cell-based; summary of the method: as §6
HeLa = experiment: Inhibition of Akt phosphorylation at ser473 in human HeLa cells at 1 uM after 3 hrs by Western blotting analysis; assay type: cell-based; summary of the method: as §6
HT-29 [16] = experiment: Induction of apoptosis in human HT-29 cells assessed as increase in early apoptotic cells after 24 hrs by annexin-V-FLUOS and propidium iodide staining based flow cytometry (reference value: 3.9%); assay type: functional
[17] = target: c-Jun N-terminal kinase, JNK (Homo sapiens) (UniProt P45983+P53779+P45984); experiment: Inhibition of JNK phosphorylation at Thr183/Tyr185 in human HeLa cells at 1 uM after 3 hrs by Western blotting analysis; assay type: cell-based; summary of the method: as §6
[18] = Cytotoxicity against human CNS cancer cells after 48 hrs; assay type: functional; conditions: Cancer cell lines; summary of the method: as §2
HT-29 [19] = experiment: Induction of apoptosis in human HT-29 cells assessed as increase in caspase activity at 500 nM after 48 hrs by fluorometry; assay type: functional, cell-based
Summary of the method: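 Cells exposed 48 h to 500 nM; DEVD-cleaving caspase (DEVDase) activity measured fluorometrically in cell extracts; mean ± s.e.m. of four determinations.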

HT-29 [20] = experiment: Induction of apoptosis in human HT-29 cells assessed as chromatin condensation by propidium iodide staining method; assay type: functional, cell-based; summary of the method: as §3
HT-29 [21] = experiment: Induction of apoptosis in human HT-29 cells assessed as increase in mitochondrial ROS production by dihydroethidium staining based flow cytometry; assay type: functional, cell-based
Summary of the method: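 ROS read-out: HT-29 cells treated 24 h with 500 nM, then loaded with 5 μM dihydroethidium for 30 min at 37 °C; superoxide-derived red fluorescence measured by flow cytometry with logarithmic amplification; representative of three to five experiments.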

[22] = target: AMP-activated protein kinase, AMPK (Homo sapiens) (UniProt P54646+O43741+P54619+Q9UGJ0+Q9Y478+Q13131+Q9UGI9); experiment: Inhibition of AMPK phosphorylation at Thr172 in human HeLa cells at 1 uM after 3 hrs by Western blotting analysis; assay type: cell-based; summary of the method: as §6
[23] = Inhibition of bovine brain tubulin assembly after 20 mins; parameters: species or system Bos taurus
NSCLC = experiment: Cytotoxicity against human NSCLC cells after 48 hrs; assay type: functional; summary of the method: as §2
Bos taurus = organism: Bos taurus; experiment: Displacement of [3H]colchicine from bovine brain tubulin at 5 uM after 10 mins
[24] = Cytotoxicity against human melanoma cells after 48 hrs; assay type: functional; conditions: Melanoma cell; summary of the method: as §2
[25] = Cytotoxicity against human leukemia cells after 48 hrs; assay type: functional; conditions: Leukemia cell; summary of the method: as §4
HT-29 [26] = experiment: Cell cycle arrest in human HT-29 cells assessed as increase of cell population at G2/M phase at 100 nM after 24 hrs by flow cytometry; assay type: functional, cell-based; summary of the method: as §1

Mitogen-activated protein kinase; ERK1/ERK2 (Homo sapiens), sequence (P27361 whole entry, looked up): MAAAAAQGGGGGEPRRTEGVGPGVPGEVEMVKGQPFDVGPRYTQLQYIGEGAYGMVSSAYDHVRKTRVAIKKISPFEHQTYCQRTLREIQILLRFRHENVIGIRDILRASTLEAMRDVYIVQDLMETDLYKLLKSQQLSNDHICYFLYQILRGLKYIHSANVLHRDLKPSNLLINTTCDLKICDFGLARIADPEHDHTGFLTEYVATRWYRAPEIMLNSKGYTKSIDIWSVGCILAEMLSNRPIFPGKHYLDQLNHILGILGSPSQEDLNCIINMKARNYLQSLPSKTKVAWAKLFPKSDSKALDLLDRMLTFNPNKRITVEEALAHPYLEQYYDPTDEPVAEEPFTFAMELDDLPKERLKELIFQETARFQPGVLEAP
Mitogen-activated protein kinase; ERK1/ERK2 (Homo sapiens), sequence (P28482 whole entry, looked up): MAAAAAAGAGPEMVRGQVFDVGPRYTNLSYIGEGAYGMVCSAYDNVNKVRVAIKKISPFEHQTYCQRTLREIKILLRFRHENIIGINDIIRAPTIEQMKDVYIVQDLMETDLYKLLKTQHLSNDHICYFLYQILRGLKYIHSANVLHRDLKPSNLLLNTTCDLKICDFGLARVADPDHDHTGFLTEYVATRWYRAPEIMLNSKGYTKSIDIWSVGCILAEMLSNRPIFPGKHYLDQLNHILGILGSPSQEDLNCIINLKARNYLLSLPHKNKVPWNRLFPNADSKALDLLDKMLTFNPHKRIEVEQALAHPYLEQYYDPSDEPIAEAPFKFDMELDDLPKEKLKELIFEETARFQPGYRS

Cc1cn2c(/C=C3/C(=O)Nc4c3ccc3ccccc43)c(C)nc2s1
Activity (HT-29 [1]): Active
GI50 [2]: 0.23 µM
TGI [2]: 12 µM
CC50 [2]: 70.8 µM
Activity (HT-29 [3]): Active
GI50 [4]: 0.21 µM
TGI [4]: 16.2 µM
GI50 [5]: 0.85 µM
LC50 (concentration killing 50% of starting cells) [5]: 74.1 µM
TGI [5]: 14.1 µM
Activity (HT-29 [6]): Active
Activity (HT-29 [7]): Active
GI50 [8]: 0.18 µM
LC50 [8]: 50.1 µM
TGI [8]: 5.62 µM
inhibition [9]: inactive
Activity (HT-29 [10]): Active
GI50 [11]: 0.11 µM
TGI [11]: 58.9 µM
Activity (HT-29 [12]): Active
inhibition [13]: inactive
Activity (HT-29 [14]): Active
inhibition [15]: inactive
inhibition (HeLa): inactive
Activity (HT-29 [16]): 12.5%
inhibition [17]: inactive
GI50 [18]: 0.17 µM
LC50 [18]: 74.1 µM
TGI [18]: 5.37 µM
Activity (HT-29 [19]): Active
Activity (HT-29 [20]): Active
Activity (HT-29 [21]): Active
inhibition [22]: inactive
pIC50 [23]: 5.28
GI50 (NSCLC): 0.31 µM
LC50 (NSCLC): 93.3 µM
TGI (NSCLC): 28.2 µM
inhibition (Bos taurus): 49%
GI50 [24]: 0.14 µM
TGI [24]: 50.1 µM
TGI [25]: 53.7 µM

COc1ccc2c(c1)/C(=C\c1c(-c3ccccn3)nc3sccn13)C(=O)N2
GI50 [2]: 0.07 µM
TGI [2]: 4.68 µM
CC50 [2]: 28.8 µM
Activity (HT-29 [3]): Active
GI50 [4]: 0.03 µM
TGI [4]: 3.98 µM
GI50 [5]: 0.04 µM
LC50 (concentration killing 50% of starting cells) [5]: 17 µM
TGI [5]: 2.19 µM
Activity (HT-29 [7]): Active
GI50 [8]: 0.04 µM
LC50 [8]: 46.8 µM
TGI [8]: 8.32 µM
inhibition [9]: Active
Activity (HT-29 [10]): Active
LC50 (concentration giving 50% net cell kill) [11]: 15.1 µM
TGI [11]: 1.35 µM
inhibition [13]: inactive
inhibition [15]: Active
Activity (HT-29 [26]): Active
inhibition (HeLa): Active
Activity (HT-29 [16]): 23%
inhibition [17]: Active
GI50 [18]: 0.03 µM
LC50 [18]: 34.7 µM
TGI [18]: 2.57 µM
Activity (HT-29 [19]): Active
Activity (HT-29 [20]): Active
inhibition [22]: Active
pIC50 [23]: 5.04
GI50 (NSCLC): 0.11 µM
LC50 (NSCLC): 39.8 µM
TGI (NSCLC): 6.46 µM
inhibition (Bos taurus): 36%
GI50 [24]: 0.02 µM
TGI [24]: 6.76 µM
CC50 ([24]; read-out: LC50 (the source's name)): 38.9 µM
GI50 [25]: 0.02 µM
